Assay results of several laboratories.
Compare with care: the assays were run in different laboratories.

`CCCCCNCC(O)c1cc(Cl)cc2c1-c1ccc(Cl)cc1C2` (racemic) gave an IC50 of 0.0087 µM (Plasmodium falciparum; parasite growth, SYBR Green; W2; 48 h, drug-resistant strain, blood stage).
For `C[N+]1=C2C=C(NCCc3ccc(O)cc3)C(=O)c3[nH]cc(c32)CC1`, the IC50 was 0.0188 µM (Plasmodium falciparum; parasite growth, SYBR Green; 3D7; blood stage).
For `CC(C)C[C@@H]1NC(=O)[C@H](CC(N)=O)NC(=O)[C@H](CCCNC(=N)N)NC(=O)[C@H]([C@@H](C)O)NC(=O)[C@@H]2CSSC[C@@H]3NC(=O)[C@H]([C@@H](C)O)NC(=O)CNC(=O)CNC(=O)[C@H](C(C)C)NC(=O)[C@@H]4CSSC[C@H](NC(=O)[C@H]([C@@H](C)O)NC(=O)[C@H](CSSC[C@H](NC(=O)[C@H](C(C)C)NC(=O)[C@@H]5CCCN5C(=O)[C@H](CC(C)C)NC1=O)C(=O)NCC(=O)N[C@@H](CCC(=O)O)C(=O)N[C@@H]([C@@H](C)O)C(=O)N4)NC(=O)CNC(=O)[C@@H]1CCCN1C(=O)[C@H]([C@@H](C)O)NC(=O)[C@H](CC(N)=O)NC3=O)C(=O)N[C@@H](CO)C(=O)N[C@@H](Cc1c[nH]c3ccccc13)C(=O)N1CCC[C@H]1C(=O)N[C@@H](C(C)C)C(=O)N2`, the IC50 was 1.8 µM (Sf9; cell growth or viability, MTT; 24 h).
`N.N.[Cl][Pt][Cl]` has an IC50 of 7.55 µM (NCI-H460; cell growth or viability, MTT).
The IC50 of `OC(c1cc(C(F)(F)F)nc2c(C(F)(F)F)cccc12)C1CCCCN1` (centres unmarked) is reported as 0.0207 µM (Plasmodium falciparum; parasite growth, SYBR Green; W2; 48 h, drug-resistant strain, blood stage).
For `CC(C)C[C@@H]1NC(=O)CNC(=O)[C@H](CC(N)=O)NC(=O)[C@H](CCCNC(=N)N)NC(=O)[C@H]([C@@H](C)O)NC(=O)[C@@H]2CSSC[C@@H]3NC(=O)[C@H]([C@@H](C)O)NC(=O)CNC(=O)CNC(=O)[C@H](C(C)C)NC(=O)[C@@H]4CSSC[C@H](NC(=O)[C@H](CCCCN)NC(=O)[C@H](CSSC[C@H](NC(=O)[C@H](C(C)C)NC(=O)[C@@H]5CCCN5C1=O)C(=O)NCC(=O)N[C@@H](CCC(=O)O)C(=O)N[C@@H]([C@@H](C)O)C(=O)N4)NC(=O)CNC(=O)[C@@H]1CCCN1C(=O)[C@H]([C@@H](C)O)NC(=O)[C@H](CC(N)=O)NC3=O)C(=O)N[C@@H](CO)C(=O)N[C@@H](Cc1c[nH]c3ccccc13)C(=O)N1CCC[C@H]1C(=O)N[C@@H](C(C)C)C(=O)N2`, the IC50 was 2.6 µM (Sf9; cell growth or viability, MTT; 24 h).
With `Cn1cc2c3c1C(=O)C(N)=CC3=NCC2` the IC50 was 3.3 µM (Plasmodium falciparum; parasite growth, SYBR Green; 3D7; blood stage).
With `O[C@@H](CN[C@@H](COCC1CC1)Cc1ccccc1)c1cc(Cl)cc2c1-c1ccc(Cl)cc1C2` the IC50 was 0.0054 µM (Plasmodium falciparum; parasite growth, SYBR Green; W2; 48 h, drug-resistant strain, blood stage).
`Cc1c2ccncc2c(C)c2c1[nH]c1ccccc12` has a GI50 of 4.1 µM (NCI-H460; cell growth or viability, SRB; 72 h).
With `Cn1cc2c3c1C(=O)C(NCCc1ccc(O)cc1)=CC3=[N+](C)CC2` the IC50 was 0.0437 µM (Plasmodium falciparum; parasite growth, SYBR Green; 3D7; blood stage).
`CC(C)C[C@@H]1NC(=O)[C@H](CC(N)=O)NC(=O)[C@H](CCCNC(=N)N)NC(=O)[C@H]([C@@H](C)O)NC(=O)[C@@H]2CSSC[C@@H]3NC(=O)[C@H]([C@@H](C)O)NC(=O)CNC(=O)CNC(=O)[C@H](C(C)C)NC(=O)[C@@H]4CSSC[C@H](NC(=O)[C@H](CCCCN)NC(=O)[C@H](CSSC[C@H](NC(=O)[C@H](C(C)C)NC(=O)[C@@H]5CCCN5C(=O)[C@H](CC(C)C)NC1=O)C(=O)NCC(=O)N[C@@H](CCC(=O)O)C(=O)N[C@@H]([C@@H](C)O)C(=O)N4)NC(=O)CNC(=O)[C@@H]1CCCN1C(=O)[C@H]([C@@H](C)O)NC(=O)[C@H](CC(N)=O)NC3=O)C(=O)N[C@@H](CO)C(=O)N[C@@H](Cc1c[nH]c3ccccc13)C(=O)N1CCC[C@H]1C(=O)N[C@@H](C(C)C)C(=O)N2` has an IC50 of 1.8 µM (Sf9; cell growth or viability, MTT; 24 h).
